Activity calls are given as the source filed them. The rule behind the calls is not given here.
Tests used:
[1] = molecular target: T1, Lanosterol 14-alpha demethylase (Mus musculus, UniProt Q8K0C4); test: Inhibition of CYP51 in Dhcr7-deficient mouse Neuro2a cells assessed as decrease in 7-DHC levels at 1 uM by LC-MS/GC-MS analysis; format: cell-based
T1 sequence (Q8K0C4 whole entry): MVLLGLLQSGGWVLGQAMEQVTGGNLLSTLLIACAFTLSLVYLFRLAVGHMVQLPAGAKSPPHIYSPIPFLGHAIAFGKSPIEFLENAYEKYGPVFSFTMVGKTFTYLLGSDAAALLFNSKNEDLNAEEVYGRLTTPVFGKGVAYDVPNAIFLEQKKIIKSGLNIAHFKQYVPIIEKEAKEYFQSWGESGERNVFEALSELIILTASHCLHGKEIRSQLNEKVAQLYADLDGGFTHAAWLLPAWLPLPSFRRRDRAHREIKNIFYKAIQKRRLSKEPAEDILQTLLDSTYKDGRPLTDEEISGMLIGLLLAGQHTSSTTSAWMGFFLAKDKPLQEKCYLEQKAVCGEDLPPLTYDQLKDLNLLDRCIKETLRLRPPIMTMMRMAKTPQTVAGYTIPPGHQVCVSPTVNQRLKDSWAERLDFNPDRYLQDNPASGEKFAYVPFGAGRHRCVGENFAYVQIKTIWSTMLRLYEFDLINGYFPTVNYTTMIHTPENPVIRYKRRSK
In short: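 Follow-up (verification) assay in 96-well plates, run as the 384-well screen, in triplicate, at varying compound concentrations. Cells counted by Hoechst imaging, washed with PBS, then lysed in MeOH with BHT/TPP and isotope standards (d7-Chol, d7-7-DHC, 13C3-Des, 13C3-Lan). Sterols derivatised with PTAD for 20 min at RT and quantified by C18 UPLC-MS (SRM). Remaining sample silylated with BSTFA and run on GC-MS, quantified against d7-Chol.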

N2a [2] = test: Decrease in lanosterol levels in mouse Neuro2a cells by LC-MS analysis; format: functional, cell-based
In short: (§1)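 Control Neuro2a cells (10000/well, 0.5% FBS) on compound, 24 h. Hoechst cell count, then methanol lysis with labelled standards (d7-7-DHC, 13C3-desmosterol, 13C3-lanosterol), PTAD derivatization 20 min at RT, UPLC-MS SRM. GC-MS of silylated extract for further sterols.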

N2a [3] = test: Decrease in desmosterol levels in mouse Neuro2a cells by LC-MS analysis; format: functional, cell-based; in short: as §1
[4] = molecular target: T2, 3-beta-hydroxysteroid-Delta(8),Delta(7)-isomerase (Mus musculus) (UniProt P70245); test: Inhibition of delta 8-7 isomerase in Dhcr7-deficient mouse Neuro2a cells assessed as decrease in 7-DHC levels at 1 uM by LC-MS/GC-MS analysis; format: cell-based
T2 sequence (whole entry): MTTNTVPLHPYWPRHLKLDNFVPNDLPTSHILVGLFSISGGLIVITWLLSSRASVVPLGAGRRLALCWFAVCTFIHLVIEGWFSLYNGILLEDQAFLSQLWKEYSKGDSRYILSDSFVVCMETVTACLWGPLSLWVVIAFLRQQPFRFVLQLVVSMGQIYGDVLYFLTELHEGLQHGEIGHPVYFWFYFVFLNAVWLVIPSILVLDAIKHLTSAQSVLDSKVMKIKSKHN
In short: (§2)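 Dhcr7-deficient Neuro2a cells (13000/well, 0.5% FBS medium) on predeposited compound, 24 h at 37 °C. Hoechst-stained and imaged to count cells. Lysed in methanol containing isotope-labelled sterol standards, derivatized with PTAD 20 min at RT, then isocratic C18 UPLC-MS/SRM. Remaining extract silylated with BSTFA for GC-MS, quantified against d7-cholesterol. Follow-up runs in triplicate.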

[5] = molecular target: T3, Delta(24)-sterol reductase (Mus musculus) (UniProt Q8VCH6); test: Inhibition of DR24 in Dhcr7-deficient mouse Neuro2a cells assessed as decrease in 7-DHC levels at 1 uM by LC-MS/GC-MS analysis; format: cell-based; in short: as §2
T3 sequence (whole entry): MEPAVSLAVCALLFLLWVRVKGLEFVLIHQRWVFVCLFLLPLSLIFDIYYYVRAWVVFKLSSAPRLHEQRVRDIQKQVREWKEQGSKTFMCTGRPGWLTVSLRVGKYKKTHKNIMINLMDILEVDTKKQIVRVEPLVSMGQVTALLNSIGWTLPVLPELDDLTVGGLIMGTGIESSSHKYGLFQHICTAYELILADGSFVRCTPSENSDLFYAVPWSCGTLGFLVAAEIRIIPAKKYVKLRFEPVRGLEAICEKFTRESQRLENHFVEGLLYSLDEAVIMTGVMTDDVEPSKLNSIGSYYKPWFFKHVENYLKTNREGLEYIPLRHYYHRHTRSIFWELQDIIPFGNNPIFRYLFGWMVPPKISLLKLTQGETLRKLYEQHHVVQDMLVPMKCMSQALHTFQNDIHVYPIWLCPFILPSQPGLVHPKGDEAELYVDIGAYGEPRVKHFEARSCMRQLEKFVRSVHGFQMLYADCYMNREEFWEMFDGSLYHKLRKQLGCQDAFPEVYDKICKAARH

[6] = molecular target: T4, 3-hydroxy-3-methylglutaryl-coenzyme A reductase (Mus musculus) (UniProt Q01237); test: Inhibition of HMGCoA reductase in Dhcr7-deficient mouse Neuro2a cells assessed as decrease in 7-DHC levels at 1 uM by LC-MS/GC-MS analysis; format: cell-based; in short: as §2
T4 sequence (whole entry): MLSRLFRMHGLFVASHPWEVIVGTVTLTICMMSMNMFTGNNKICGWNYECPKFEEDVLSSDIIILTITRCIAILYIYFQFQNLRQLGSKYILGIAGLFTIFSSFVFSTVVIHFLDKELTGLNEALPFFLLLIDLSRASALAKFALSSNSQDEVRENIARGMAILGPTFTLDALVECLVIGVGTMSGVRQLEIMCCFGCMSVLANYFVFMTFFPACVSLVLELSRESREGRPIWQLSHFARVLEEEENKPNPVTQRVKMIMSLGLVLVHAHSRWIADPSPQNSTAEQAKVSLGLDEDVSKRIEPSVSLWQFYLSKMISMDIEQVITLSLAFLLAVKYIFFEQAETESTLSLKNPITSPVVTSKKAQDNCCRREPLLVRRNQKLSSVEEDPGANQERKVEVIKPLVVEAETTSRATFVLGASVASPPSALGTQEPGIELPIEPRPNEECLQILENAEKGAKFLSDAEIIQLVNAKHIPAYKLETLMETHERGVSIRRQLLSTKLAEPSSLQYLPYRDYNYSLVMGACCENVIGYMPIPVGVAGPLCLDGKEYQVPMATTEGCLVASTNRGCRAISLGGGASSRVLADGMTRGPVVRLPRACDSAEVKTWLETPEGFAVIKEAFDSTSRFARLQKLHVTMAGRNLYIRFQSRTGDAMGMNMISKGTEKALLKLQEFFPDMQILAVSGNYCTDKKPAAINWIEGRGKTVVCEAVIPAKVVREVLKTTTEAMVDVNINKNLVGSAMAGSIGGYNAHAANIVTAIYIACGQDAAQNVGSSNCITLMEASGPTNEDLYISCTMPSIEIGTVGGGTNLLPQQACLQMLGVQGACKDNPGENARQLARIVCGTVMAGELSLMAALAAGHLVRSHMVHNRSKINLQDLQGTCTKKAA

[7] = molecular target: T5, Delta(24)-sterol reductase (Homo sapiens) (UniProt Q15392); test: Inhibition of DR24 in human SLOS fibroblasts assessed as decrease in 7-DHC levels at 10 nM after 5 days by LC-MS/GC-MS analysis
T5 sequence (whole entry): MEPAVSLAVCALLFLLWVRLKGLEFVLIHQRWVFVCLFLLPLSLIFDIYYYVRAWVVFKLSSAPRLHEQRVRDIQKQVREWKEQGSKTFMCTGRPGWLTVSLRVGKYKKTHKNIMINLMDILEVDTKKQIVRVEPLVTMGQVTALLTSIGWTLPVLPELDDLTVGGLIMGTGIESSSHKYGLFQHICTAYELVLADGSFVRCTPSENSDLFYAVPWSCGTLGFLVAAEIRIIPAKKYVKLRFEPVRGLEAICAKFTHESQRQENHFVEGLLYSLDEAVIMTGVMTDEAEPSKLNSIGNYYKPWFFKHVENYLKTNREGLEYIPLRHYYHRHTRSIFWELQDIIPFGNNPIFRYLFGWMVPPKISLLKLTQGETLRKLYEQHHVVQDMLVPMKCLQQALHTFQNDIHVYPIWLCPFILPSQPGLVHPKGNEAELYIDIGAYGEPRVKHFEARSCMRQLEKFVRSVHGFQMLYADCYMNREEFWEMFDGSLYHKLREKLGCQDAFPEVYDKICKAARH
In short: (§3)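 SLOS patient skin fibroblasts (passage 8–20) grown in 96-well plates in delipidated serum with compound for 5 days; three different SLOS lines. Sterols quantified by PTAD-derivatized UPLC-MS plus GC-MS; 7-DHC expressed as percentage of untreated cells.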

[8] = Cytotoxicity against human SLOS fibroblasts at 5 uM after 5 days by Cell Titer assay; format: cell-based; settings: fibroblast, 120 h
Fibroblast = test: Decrease in cholesterol levels in human SLOS fibroblasts at 10 nM after 5 days by LC-MS/GC-MS analysis; format: functional, cell-based; in short: as §3
N2a [9] = test: Decrease in 7-DHC levels in Dhcr7-deficient mouse Neuro2a cells at 1 uM by LC-MS/GC-MS analysis; format: functional, cell-based; in short: as §2
[10] = molecular target: T3, Delta(24)-sterol reductase (Mus musculus); test: Inhibition of DR24 in mouse Neuro2a cells assessed as decrease in 7-DHC levels at 1 uM by LC-MS/GC-MS analysis; format: cell-based; in short: as §1
[11] = molecular target: T2, 3-beta-hydroxysteroid-Delta(8),Delta(7)-isomerase (Mus musculus); test: Inhibition of delta 8-7 isomerase in mouse Neuro2a cells assessed as decrease in 7-DHC levels at 1 uM by LC-MS/GC-MS analysis; format: cell-based; in short: as §1

## c1ccc(-c2ccc(C(c3ccccc3)n3ccnc3)cc2)cc1 (stereo not given) [BIFONAZOLE]
[1]
  inhibition (INH): Active

## Clc1ccccc1CNC[C@H]1CC[C@H](CNCc2ccccc2Cl)CC1
N2a [2]
  Activity: Active
N2a [3]
  Activity: Active

## OCCN1CCN(CCCN2c3ccccc3Sc3ccc(Cl)cc32)CC1
[4]
  inhibition: Active
[5]
  inhibition: Active

## CCc1c(C)[nH]c2c1C(=O)C(CN1CCOCC1)CC2 (stereo not given)
[5]
  inhibition: Active

## O=c1n(CCCN2CCN(c3cccc(Cl)c3)CC2)nc2ccccn12
N2a [2]
  Activity: Active
N2a [3]
  Activity: Active

## OCCOCCN1CCN(C(c2ccccc2)c2ccc(Cl)cc2)CC1 (stereo not given)
[4]
  inhibition: Active

## CCN(CC)CCOc1ccc(C(O)(Cc2ccc(Cl)cc2)c2ccc(C)cc2)cc1 (stereo not given)
[4]
  inhibition: Active
[5]
  inhibition: Active

## CO[C@H]1O[C@@H]2O[C@@]3(C)CC[C@H]4[C@H](C)CC[C@@H]([C@H]1C)[C@@]24OO3
[6]
  7-DHC decrease call (active/inactive): Active

## O=C(CCCN1CCC(O)(c2ccc(Cl)cc2)CC1)c1ccc(F)cc1
N2a [2]
  Activity: Active
N2a [3]
  Activity: Active

## Clc1ccccc1C(c1ccccc1)(c1ccccc1)n1ccnc1 [CLOTRIMAZOLE]
[1]
  inhibition (INH): Active

## Clc1ccc(COC(Cn2ccnc2)c2ccc(Cl)cc2Cl)c(Cl)c1 (stereo not given) [MICONAZOLE]
[1]
  inhibition (INH): Active

## CC(=O)[C@H]1CC[C@H]2[C@@H]3CCC4=CC(=O)CC[C@]4(C)[C@H]3CC[C@]12C
[5]
  inhibition: Active

## C[C@]12CC[C@@H]3c4ccc(O)cc4C[C@@H](CCCCCCCCC[S+]([O-])CCCC(F)(F)C(F)(F)F)[C@H]3[C@@H]1CC[C@@H]2O (stereo not given in full) [FULVESTRANT]
[5]
  inhibition: Active
[7]
  inhibition: Active
[8]
  Activity: Toxic
Fibroblast
  Activity: inactive

## CC[C@H](C)C(=O)O[C@H]1C[C@@H](C)C=C2C=C[C@H](C)[C@H](CC[C@@H]3C[C@@H](O)CC(=O)O3)[C@H]21
[6]
  7-DHC decrease call (active/inactive): Active

## CCCC1O[C@@H]2C[C@H]3[C@@H]4CCC5=CC(=O)C=C[C@]5(C)[C@H]4[C@@H](O)C[C@]3(C)[C@]2(C(=O)CO)O1 (stereo not given in full)
N2a [9]
  Activity: Active

## Clc1ccc(COC(Cn2ccnc2)c2ccc(Cl)cc2Cl)cc1 (stereo not given) [ECONAZOLE]
[1]
  inhibition (INH): Active

## CCC(C)(C)C(=O)O[C@H]1C[C@@H](C)C=C2C=C[C@H](C)[C@H](CC[C@@H]3C[C@@H](O)CC(=O)O3)[C@H]21
[6]
  7-DHC decrease call (active/inactive): Active

## OCCN1CCN(CCCN2c3ccccc3Sc3ccc(C(F)(F)F)cc32)CC1
[4]
  inhibition: Active

## O=C(O)C[C@H](O)C[C@H](O)/C=C/c1c(C2CC2)nc2ccccc2c1-c1ccc(F)cc1
[10]
  Decrease in 7-DHC levels (active/inactive call): Active
[11]
  Activity (decrease in 7-DHC levels): Active
[6]
  7-DHC decrease call (active/inactive): Active

## CN1CCN(CCCN2c3ccccc3Sc3ccc(Cl)cc32)CC1
[4]
  inhibition: Active
[5]
  inhibition: Active

## CN1CC[C@]2(c3cccc(O)c3)Cc3nc4ccccc4cc3C[C@H]2C1
[5]
  inhibition: Active

## CN(C)CCC=C1c2ccccc2COc2ccccc21
[5]
  inhibition: Active

## CCN(CC)CCO[C@H]1CC[C@@]2(C)C(=CC[C@@H]3[C@@H]2CC[C@]2(C)C(=O)CC[C@@H]32)C1
N2a [9]
  Activity: Active

## C[C@H]1c2cccc(O)c2C(=O)C2=C(O)[C@]3(O)C(=O)C(C(N)=O)=C(O)[C@@H](N(C)C)[C@@H]3[C@@H](O)[C@@H]21
N2a [9]
  Activity: Active

## C[C@@H]1CC[C@H]2[C@@H](C)C(=O)O[C@@H]3O[C@@]4(C)CC[C@@H]1[C@]32OO4
[6]
  inhibition: Active

## CC[C@H](C)C(=O)O[C@H]1C[C@H](O)C=C2C=C[C@H](C)[C@H](CC[C@@H](O)C[C@@H](O)CC(=O)O)[C@H]21
[6]
  7-DHC decrease call (active/inactive): Active

## Cc1ccc(NC(=O)c2ccc(CN3CCN(C)CC3)cc2)cc1Nc1nccc(-c2cccnc2)n1
[5]
  inhibition: Active

## CC[C@H](C)C(=O)O[C@H]1CCC=C2C=C[C@H](C)[C@H](CC[C@@H]3C[C@@H](O)CC(=O)O3)[C@H]21
[6]
  7-DHC decrease call (active/inactive): Active

## CN1CCN(CCCN2c3ccccc3Sc3ccc(C(F)(F)F)cc32)CC1
[5]
  inhibition: Active
